Source: publication PMC4115637 (Pharmacology Research & Perspectives, 2014)
Numbering of substitutions follows the chain as printed.

How the values were obtained:
[1] = molecular target: T1, human TRPV3 (Homo sapiens, UniProt Q8NET8); experiment: Calcium flux in TRPV3 overexpressing HEK-293 cells; assay type: cell-based; conditions: HEK-293 cells overexpressing TRPV3
T1 sequence (Q8NET8 1-790): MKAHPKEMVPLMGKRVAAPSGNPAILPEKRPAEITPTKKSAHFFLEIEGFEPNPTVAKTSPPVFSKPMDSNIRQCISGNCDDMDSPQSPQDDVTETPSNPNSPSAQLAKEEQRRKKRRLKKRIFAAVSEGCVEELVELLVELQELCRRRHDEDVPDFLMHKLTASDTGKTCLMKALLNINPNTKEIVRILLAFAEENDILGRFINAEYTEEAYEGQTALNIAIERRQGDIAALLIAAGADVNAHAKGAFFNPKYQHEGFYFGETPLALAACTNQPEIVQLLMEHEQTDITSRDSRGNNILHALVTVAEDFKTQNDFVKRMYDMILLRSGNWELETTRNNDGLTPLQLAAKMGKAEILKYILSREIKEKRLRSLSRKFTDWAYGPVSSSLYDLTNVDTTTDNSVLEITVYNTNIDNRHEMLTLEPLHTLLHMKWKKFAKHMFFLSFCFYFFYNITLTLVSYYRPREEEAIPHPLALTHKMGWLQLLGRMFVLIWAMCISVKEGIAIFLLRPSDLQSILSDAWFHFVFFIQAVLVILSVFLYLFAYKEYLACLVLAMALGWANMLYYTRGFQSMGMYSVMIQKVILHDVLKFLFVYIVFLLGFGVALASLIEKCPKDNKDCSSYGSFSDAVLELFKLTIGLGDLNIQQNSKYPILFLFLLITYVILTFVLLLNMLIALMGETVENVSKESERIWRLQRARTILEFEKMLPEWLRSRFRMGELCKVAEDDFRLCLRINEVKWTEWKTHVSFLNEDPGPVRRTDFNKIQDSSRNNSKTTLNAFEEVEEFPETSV

[2] = molecular target: human TRPM8 (Homo sapiens, UniProt Q7Z2W7); experiment: Calcium flux in HEK-293 cells overexpressing TRPM8; assay type: cell-based; conditions: concentrations up to 1 mmol/L
[3] = molecular target: T1, human TRPV3; experiment: Whole-cell recordings in TRPV3-overexpressing HEK-293 cells; assay type: cell-based; conditions: 250 μmol/L, 500 μmol/L, 1 mmol/L; negative holding potential
Outline: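 HEK-293 cells stably overexpressing human TRPV3 were plated on concanavalin A-coated coverslips and used within 24 h. Whole-cell voltage clamp at −60 or −70 mV with 3–5 MΩ pipettes. External saline: NaCl/KCl/MgCl2/HEPES/glucose/2 mmol/L CaCl2, pH 7.4. CsCl/EGTA internal, pH 7.3. Test compound was perfused or injected, with a fresh cell for each recording. Peak versus basal inward current was compared by one-tailed paired t-test.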

[4] = molecular target: T2, TRPV3-R696K (Homo sapiens, UniProt Q8NET8, R696K); experiment: Calcium flux in HEK-293 cells transiently transfected with TRPV3-R696K; assay type: cell-based; conditions: 100 μmol/L carvacrol, 100 μmol/L 2-APB, 100 and 200 μmol/L drofenine
T2 sequence (Q8NET8 1-790 R696K): T1 sequence (Q8NET8 1-790) with R696K

[5] = molecular target: T1, human TRPV3; experiment: Re-evaluation of screening hits as TRPV3 agonists; assay type: cell-based; conditions: Table 1
[6] = test system: neomycin-induced hair cell loss; conditions: ref Coffin et al. [2010]; cited from earlier work

Chain of human TRPM8 (Q7Z2W7 whole entry): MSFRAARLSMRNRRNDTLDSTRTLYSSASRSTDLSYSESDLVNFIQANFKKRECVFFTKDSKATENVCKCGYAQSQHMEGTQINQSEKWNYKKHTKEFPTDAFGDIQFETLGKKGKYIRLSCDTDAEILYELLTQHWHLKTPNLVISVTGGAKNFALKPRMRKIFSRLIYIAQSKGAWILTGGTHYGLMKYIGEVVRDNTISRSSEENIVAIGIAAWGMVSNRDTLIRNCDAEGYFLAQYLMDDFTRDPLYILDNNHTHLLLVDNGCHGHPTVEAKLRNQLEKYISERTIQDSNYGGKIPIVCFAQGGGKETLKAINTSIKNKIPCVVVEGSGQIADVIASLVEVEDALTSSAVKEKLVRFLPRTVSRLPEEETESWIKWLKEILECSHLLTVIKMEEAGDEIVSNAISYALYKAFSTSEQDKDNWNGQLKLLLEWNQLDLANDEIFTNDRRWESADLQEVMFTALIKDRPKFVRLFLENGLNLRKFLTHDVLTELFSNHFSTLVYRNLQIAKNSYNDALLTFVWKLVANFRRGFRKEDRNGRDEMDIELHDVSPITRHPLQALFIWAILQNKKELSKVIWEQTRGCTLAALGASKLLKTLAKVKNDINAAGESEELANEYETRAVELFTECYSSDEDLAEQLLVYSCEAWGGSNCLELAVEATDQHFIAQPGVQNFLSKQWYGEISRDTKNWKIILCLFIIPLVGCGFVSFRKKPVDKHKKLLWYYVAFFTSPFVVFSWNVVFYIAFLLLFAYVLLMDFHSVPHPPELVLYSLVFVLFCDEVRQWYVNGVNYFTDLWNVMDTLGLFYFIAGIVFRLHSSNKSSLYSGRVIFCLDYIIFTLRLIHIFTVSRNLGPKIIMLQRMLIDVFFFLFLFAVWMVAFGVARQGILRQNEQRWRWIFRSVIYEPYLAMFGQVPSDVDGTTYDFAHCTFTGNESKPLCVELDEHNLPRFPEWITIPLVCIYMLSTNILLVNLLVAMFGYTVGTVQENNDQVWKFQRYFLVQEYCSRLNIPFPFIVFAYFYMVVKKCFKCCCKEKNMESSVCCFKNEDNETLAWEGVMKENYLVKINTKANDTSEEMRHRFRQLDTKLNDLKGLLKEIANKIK

## CCN(CC)CCOC(=O)C(c1ccccc1)C1CCCCC1 (stereo not drawn) [drofenine]
[1]
  lowest concentration with detectable change in TRPV3 activity: ~30 µmol/L
[2]
  activation of TRPM8: not observed
[3]
  inward currents: dose-dependently induced inward currents
[4]
  calcium flux in TRPV3-R696K: diminished-to-no-function
[5]
  Comment(s): re-evaluation as TRPV3 agonist: TRPV3-selective agonist
[6]
  effect on neomycin-induced hair cell loss: inhibitor of neomycin-induced hair cell loss
